Screening data from PubChem.
Many of the other results were omitted from the sample, so hits are more common in it than they were.
T cruzi growth-1: T. cruzi intracellular proliferation inhibitors, primary screen, cell-based, beta-gal Tulahuen parasites, NIH3T3 host, luminescence | T. cruzi beta-gal in NIH3T3, GalScreen luminescence, 90 h | inhibition, % at 8.34 µM | 77,000 compounds, 5.9% hits | AID 624255, 2012;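 active = mean inhibition above about 93%, with at least 55% of replicates each passing it, limit read from the data, passing the limit was not always enough; inconclusive = only one of those two conditions holds; inactive = neither condition holds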
GASC1 inh: inhibitors of GASC-1 (KDM4C) histone demethylase, primary screen, biochemical, single concentration HTS; GST-KDM4C 2-372, H3K9me3 peptide, LANCE TR-FRET; Lysine-specific demethylase 4C (Homo sapiens), Q9H3R0; inhibition, % at 12.5 µM; 96,000 compounds, 0.15% hits;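 active = mean replicate inhibition above about 25%, with at least 55% of replicates also reaching it, limit read from the data, passing the limit was not always enough; inconclusive = only one of those two conditions met; inactive = neither condition met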
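Test system – GST-tagged GASC-1 (JMJD2C) catalytic fragment, aa 2-372 · Medium – HEPES buffer, pH 7.5, plus ascorbate · Reagent – H3K9me3 peptide with Fe(II)/2OG · Compound – one test concentration per compound · Timing – 30 min reaction, 60 min detection, RT · Technique – TR-FRET with Eu antibody and ULight streptavidin, EDTA stop · Read-out basis – inhibition from TR-FRET ratio decrease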
IDH1 mut inh: inhibitors of IDH1 R132H reductase, primary screen, biochemical, plate reader, single point | inhibition, % at 10 µM | AID 624101, 2012 | 70,000 compounds, 0.18% hits | Isocitrate dehydrogenase [NADP] cytoplasmic (Homo sapiens), O75874 | diaphorase/resazurin fluorescence, 60 min; in the data active = inhibition above about 34%; inconclusive = no clear call, values can overlap the other calls; inactive = below about 11%;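 also: 0% = DMSO and 100% = no enzyme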
Target sequence (O75874 whole entry R132H): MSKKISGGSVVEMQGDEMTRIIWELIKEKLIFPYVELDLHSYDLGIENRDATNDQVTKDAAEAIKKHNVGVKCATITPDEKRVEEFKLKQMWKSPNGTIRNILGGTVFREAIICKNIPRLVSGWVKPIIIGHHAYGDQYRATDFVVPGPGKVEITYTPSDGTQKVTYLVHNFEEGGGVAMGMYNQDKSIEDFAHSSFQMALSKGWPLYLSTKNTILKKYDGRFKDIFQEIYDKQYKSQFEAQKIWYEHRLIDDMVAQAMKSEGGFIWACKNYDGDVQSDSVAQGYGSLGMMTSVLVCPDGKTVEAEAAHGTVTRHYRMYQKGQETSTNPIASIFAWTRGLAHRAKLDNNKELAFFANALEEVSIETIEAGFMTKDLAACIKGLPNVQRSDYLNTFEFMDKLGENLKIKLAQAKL
T cruzi growth-2: T. cruzi intracellular proliferation inhibitors, confirmation, cell-based, NIH3T3 host, beta-gal parasite, luminescence, cherry-pick; shares compounds with T cruzi growth-1; T. cruzi beta-gal in NIH3T3, GalScreen luminescence, 90 h; inhibition, % at 8.35 µM; 5,600 compounds, 72% hits; AID 651739, 2012;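 active = mean replicate inhibition above about 95% and at least 55% of replicates individually reaching it, limit read from the data; inconclusive = only one of the two criteria is met; inactive = neither criterion is met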
T cruzi growth-3: inhibitors of intracellular T. cruzi replication, confirmation, NIH3T3 host cells, beta-gal parasites, cherry-pick, set 2. shares compounds with T cruzi growth-1. T. cruzi beta-gal in NIH3T3, GalScreen luminescence, 90 h. 5,600 compounds, 21% hits. inhibition, % at 2.09 µM;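 active = mean inhibition above about 95%, with at least 55% of replicates also reaching it, limit read from the data; inconclusive = meets just one of the two conditions; inactive = meets neither condition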;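 also: plate controls were neutral control median for no effect and positive control median for full effect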
NIH3T3 tox: cytotoxicity in mouse NIH/3T3 fibroblasts, confirmation, cytotoxicity control for T. cruzi proliferation inhibitor project, cell-based, cherry-pick, single point; shares compounds with T cruzi growth-1; NIH/3T3 viability, CellTiter-Glo ATP luminescence, 90 h; cytotoxicity (signal decrease), % at 8.35 µM; 5,600 compounds, 14% hits; AID 651742, 2012;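 active = mean signal decrease across replicates above about 35% based on untreated-well scatter, with enough replicates individually passing, limit read from the data; inconclusive = no rule stated though some were filed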;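 also: 0% = median of neutral control wells and 100% = median of positive control wells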
NIH3T3 tox 2: NIH/3T3 fibroblast cytotoxicity, confirmation, cytotoxicity control, cell-based, cherry-pick, single point, set 2; AID 651744, 2012; shares compounds with T cruzi growth-1; 5,600 compounds, 56% hits; inhibition, % at 24.9 µM; NIH/3T3 viability, CellTiter-Glo ATP luminescence, 90 h;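 active = mean loss of cell viability signal at or above a set limit, and enough replicates individually reaching it; inconclusive = meets only the mean limit or only the replicate share; inactive = meets neither condition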;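 also: 0% = median of neutral control wells and 100% = median of positive control wells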
Numbers without * were called inactive; ? = inconclusive; / = not tested or not shown.

SMILES	T cruzi growth-1	GASC1 inh	IDH1 mut inh	T cruzi growth-2	T cruzi growth-3	NIH3T3 tox	NIH3T3 tox 2
O=C(Nc1ccc(F)cc1)N1CCCCN2[C@@H](CO)[C@H](c3ccc(-c4ccccc4F)cc3)[C@@H]2C1	106*	/	/	87	90	55*	104*
CO[C@@H]1CN(C)C(=O)c2cc(NS(C)(=O)=O)ccc2OC[C@H](C)N(C(=O)CC2CC2)C[C@H]1C	25	0	0	/	/	/	/
COc1cccc(NC(=O)CC2OCCN(Cc3ccccc3)C2=O)c1 (stereo not given)	/	/	0	/	/	/	/
C[C@H]1CN([C@@H](C)CO)S(=O)(=O)c2ccc(-c3ccccc3)cc2O[C@@H]1CN(C)Cc1ccccn1	14	0	3	/	/	/	/
C[C@H](CO)N1C[C@H](C)[C@@H](CN(C)C(=O)Nc2ccccc2F)Oc2ncc(/C=C/c3ccccc3)cc2C1=O	118*	-1	0	112*	55	16	17
C[C@H]1CN([C@@H](C)CO)C(=O)c2cc(NC(=O)C3CCCCC3)ccc2O[C@H]1CN(C)Cc1ccc(C(F)(F)F)cc1	15	1	2	/	/	/	/
C[C@H](CO)N1C[C@H](C)[C@H](CN(C)Cc2cccc(F)c2)Oc2cc(C#Cc3ccccn3)ccc2S1(=O)=O	124*	-8	/	103*	103*	-17	-20
CC(=O)c1cccc(NC(=O)C2CCCN(S(=O)(=O)c3ccc(Cl)cc3)C2)c1 (stereo not given)	/	/	0	/	/	/	/
C[C@H](CO)N1C[C@H](C)[C@H](CN(C)C(=O)Nc2ccc(C(F)(F)F)cc2)OCCCC[C@H](C)Oc2ccc(NS(C)(=O)=O)cc2C1=O	108*	-1	1	107*	70	-7	5
C/C(=C\Cc1c(O)cc2oc(C)cc(=O)c2c1O)CO[C@@H]1O[C@H](CO)[C@@H](O)[C@H](O)[C@H]1O	/	/	1	/	/	/	/
Cc1cccc(S(=O)(=O)N2CCCCN3[C@H](C2)[C@@H](c2ccc(C#C[C@H](C)O)cc2)[C@@H]3CO)c1	101*	0	/	102*	66	65*	27*
N#Cc1cccc(-c2ccc([C@@H]3[C@@H]4CN(S(=O)(=O)c5ccc(-c6ccccc6)cc5)C[C@H]3N4)cc2)c1	/	-59	/	/	/	/	/
COc1cccc(S(=O)(=O)N2CCCCN3[C@H](CO)[C@H](c4ccc(-c5ccncc5)cc4)[C@@H]3C2)c1	113*	-1	/	109*	104*	-27	10
CC(=O)O[C@@H]1c2c(ccc3ccc(=O)oc23)OC(C)(C)[C@@H]1OC(=O)C=C(C)C	/	/	0	/	/	/	/
Cc1nc(-c2ccccc2)sc1C(=O)C1C(=O)C(=O)N(CCCN2CCOCC2)C1c1cccs1 (stereo not given)	/	/	0	/	/	/	/
COc1ccc(-c2ccc([C@H]3[C@@H](C#N)N(C(=O)C4CCCC4)[C@@H]3CO)cc2)cc1	106*	-2	/	78	24	12	14
Cn1cnc(S(=O)(=O)N2CCCCN3[C@H](C2)[C@H](c2ccc(-c4ccc(F)cc4)cc2)[C@@H]3CO)c1	48	-1	/	/	/	/	/
CCN1CCN(Cc2c(C)[nH]c3ccc(Cl)cc3c2=O)CC1	/	/	0	/	/	/	/
COc1ccc(CN(C)C[C@H]2OCCCC[C@H](C)Oc3ccc(NC(=O)Nc4ccc(OC)cc4)cc3C(=O)N([C@@H](C)CO)C[C@H]2C)cc1	2	1	/	/	/	/	/
O=S(=O)(c1ccccc1)N1CCCCN2[C@@H](CO)[C@H](c3ccc(-c4ccccc4F)cc3)[C@@H]2C1	105*	-1	/	104*	74	31	106*
O=C(C[C@H]1CC[C@H]2[C@@H](COC[C@@H](O)CN2Cc2ccc(Oc3ccccc3)cc2)O1)Nc1nccs1	152*	-4	/	102*	18	-4	17
C[C@@H]1CCCCO[C@H](CN(C)C(=O)Nc2ccc(F)cc2)[C@@H](C)CN([C@@H](C)CO)C(=O)c2cc(NC(=O)Cc3ccccc3)ccc2O1	94	0	3	/	/	/	/
Cc1ccc(-c2ccc3c(c2)O[C@H](CN(C)Cc2cccnc2)[C@@H](C)CN([C@@H](C)CO)S3(=O)=O)cc1	119*	0	/	106*	97*	50*	105*
CO[C@H]1CN(C)C(=O)c2cc(NC(=O)NC3CCCCC3)ccc2OC[C@H](C)N(CCc2ccccc2)C[C@@H]1C	86	2	1	/	/	/	/
Cn1c(SCC(=O)c2ccc(Cl)cc2)nnc1-c1ccncc1	/	/	1	/	/	/	/
SMILES	T cruzi growth-1	GASC1 inh	IDH1 mut inh	T cruzi growth-2	T cruzi growth-3	NIH3T3 tox	NIH3T3 tox 2
CCc1nc(SCC(=O)Nc2c(Cl)cccc2Cl)c(C#N)c(C(F)(F)F)c1C	/	/	4	/	/	/	/
CN1C(=O)c2cc(NC(=O)c3cccs3)ccc2OC[C@@H]2O[C@@H](CC(=O)NCC3CC3)CC[C@H]21	44	-1	/	/	/	/	/
CCCNC(=O)N1[C@@H](C#N)[C@@H](c2ccc(C#Cc3ccc(F)cc3)cc2)[C@@H]1CO	103*	1	/	107*	103*	-1	?
COc1cccc(NC(=O)N(C)C[C@H]2Oc3cc(-c4ccccc4OC)ccc3S(=O)(=O)N([C@H](C)CO)C[C@H]2C)c1	/	-4	/	/	/	/	/
C[C@@H]1CCCCO[C@@H](CN(C)CC2CC2)[C@H](C)CN([C@H](C)CO)C(=O)c2cc(NC(=O)Nc3ccccc3)ccc2O1	86	-2	/	/	/	/	/
O=S(=O)(Nc1ccc(O)c(Sc2nc3ccccc3s2)c1)c1cccc2cccnc12	/	/	14	/	/	/	/
CC(C)C#Cc1ccc2c(c1)O[C@@H](CN(C)C(=O)c1cccnc1)[C@H](C)CN([C@@H](C)CO)S2(=O)=O	103*	52*	81*	76	64	22	39*
Cc1ccc(N(Cc2ccc(C(=O)Nc3cc([N+](=O)[O-])ccc3C)cc2)S(C)(=O)=O)cc1C	/	/	0	/	/	/	/
CC(C)C#Cc1ccc2c(c1)O[C@H](CN(C)Cc1ccncc1)[C@@H](C)CN([C@H](C)CO)S2(=O)=O	?	-3	-1	99*	101*	57*	103*
O=C(C[C@@H]1C[C@H]2c3cc(NS(=O)(=O)c4ccc(F)cc4)ccc3O[C@H]2[C@H](CO)O1)N1CCc2ccccc2C1	?	-2	-1	83	27	18	20
CC(C)CC#Cc1ccc2c(c1)O[C@H](CN(C)C(=O)C1CCOCC1)[C@H](C)CN([C@H](C)CO)S2(=O)=O	84	0	0	/	/	/	/
CN1C(=O)c2cc(NC(=O)c3cnccn3)ccc2OC[C@H]2O[C@@H](CC(=O)N[C@H]3CCN(Cc4ccccc4)C3)CC[C@@H]21	82	-1	/	/	/	/	/
CS(=O)(=O)Nc1ccc2c(c1)[C@@H]1C[C@@H](CC(=O)NCc3ccncc3)O[C@H](CO)[C@@H]1O2	117*	0	-1	-7	-18	8	4
